Measurements from ChEMBL document CHEMBL1148214, “In-vitro cytotoxic activities of the major bromophenols of the red alga Polysiphonia lanosa and some novel synthetic isomers” (J Nat Prod, 2004).
Activity calls are given as the source filed them. The calls are words filed in the database; no cut-off is given here.

What was measured:
HCT-116 = experiment: Cytotoxicity against human HCT116 cells after 96 hrs by MTT assay; assay type: functional, cell-based
Method in brief: (§1)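 DLD-1 or HCT-116 cells in RPMI 1640 with 10% FCS, seeded at 1 × 10^4 cells mL-1 and incubated overnight at 37 °C, 5% CO2. Continuous 4-day drug exposure, drug in DMSO (max 0.1%), 8 wells per concentration. MTT 0.5 mg mL-1 for 4 h; formazan in DMSO read at 550 nm. IC50 taken as 50% growth inhibition versus control; 5FU positive control; triplicate.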

DLD-1 [1] = experiment: Cytotoxicity against human DLD1 cells after 96 hrs by MTT assay; assay type: functional, cell-based; parameters: unit not given here; method in brief: as §1
DLD-1 [2] = experiment: Cell cycle arrest in human DLD1 cells assessed as accumulation at G0/G1 phase at 2.5 umol after 72 hrs by flow cytometry; assay type: functional
Method in brief: (§2)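 DLD-1 cells seeded at 5 × 10^4 cells mL-1 and grown 24 h at 37 °C, then exposed to drug for 72 h. Harvested by trypsinisation, fixed in 70% EtOH, suspended in PBS pH 7.3, RNase-treated and stained with propidium iodide for 30 min at 37 °C. DNA content measured by flow cytometry on 10 000 cells; percentage of cells in each cycle phase calculated.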

DLD-1 [3] = experiment: Cell cycle arrest in human DLD1 cells assessed as accumulation at S phase at 5 umol after 72 hrs by flow cytometry; assay type: functional; method in brief: as §2
DLD-1 [4] = experiment: Cytotoxicity against human DLD1 cells after 1 hr by MTT assay; assay type: functional, cell-based
Method in brief: (§3)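 DLD-1 cells seeded at 1 × 10^4 cells mL-1 and incubated overnight at 37 °C, 5% CO2. Drug was in DMSO (max 0.1% final) diluted in medium, 8 wells per concentration. After 1, 3 or 24 h the drug was removed, cells washed twice and grown in fresh medium to 4 days total. MTT at 0.5 mg mL-1 for 4 h; formazan dissolved in DMSO, absorbance read at 550 nm. IC50 determined relative to control survival; triplicate experiments.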

DLD-1 [5] = experiment: Cell cycle arrest in human DLD1 cells assessed as accumulation at S phase at 2.5 umol after 72 hrs by flow cytometry; assay type: functional; method in brief: as §2
DLD-1 [6] = experiment: Cell cycle arrest in human DLD1 cells assessed as accumulation at G2/M phase at 2.5 umol after 72 hrs by flow cytometry; assay type: functional; method in brief: as §2
DLD-1 [7] = experiment: Cell cycle arrest in human DLD1 cells assessed as accumulation at G2/M phase at 5 umol after 72 hrs by flow cytometry; assay type: functional; method in brief: as §2
DLD-1 [8] = experiment: Cytotoxicity against human DLD1 cells at 8 umol after 96 hrs by MTT assay; assay type: functional, cell-based
Method in brief: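 DLD-1 cells exposed continuously for 4 days to drug at 8 µmol in DMSO-containing medium (max 0.1% DMSO). Survival measured by MTT at 0.5 mg mL-1 for 4 h, formazan read at 550 nm, and expressed as percentage of mean control absorbance.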

DLD-1 [9] = experiment: Cell cycle arrest in human DLD1 cells assessed as accumulation at G2/M phase at 10 umol after 72 hrs by flow cytometry; assay type: functional; method in brief: as §2
DLD-1 [10] = experiment: Cell cycle arrest in human DLD1 cells assessed as accumulation at G0/G1 phase at 10 umol after 72 hrs by flow cytometry; assay type: functional; method in brief: as §2
DLD-1 [11] = experiment: Cell cycle arrest in human DLD1 cells assessed as accumulation at S phase at 10 umol after 72 hrs by flow cytometry; assay type: functional; method in brief: as §2
DLD-1 [12] = experiment: Cell cycle arrest in human DLD1 cells assessed as accumulation at G0/G1 phase at 5 umol after 72 hrs by flow cytometry; assay type: functional; method in brief: as §2
DLD-1 [13] = experiment: Cytotoxicity against human DLD1 cells after 3 hrs by MTT assay; assay type: functional, cell-based; method in brief: as §3
DLD-1 [14] = experiment: Cytotoxicity against human DLD1 cells after 24 hrs by MTT assay; assay type: functional, cell-based; method in brief: as §3

SMILES	IC50 (HCT-116) [µmol]	IC50 (DLD-1 [1])	other results
COCc1cc(O)c(O)c(Br)c1Br	14.1		
CCOCc1cc(O)c(O)c(Br)c1Br [ETHYL LANOSOL]	2.51	13.5	
O=c1[nH]cc(F)c(=O)[nH]1 [FLUOROURACIL]	4.93		
OCc1cc(O)c(O)c(Br)c1Br [LANOSOL]	20.4		
O=Cc1cc(O)c(O)c(Br)c1		27.9	
OCc1cc(O)c(O)c(Br)c1		51.5	
O=Cc1cc(O)c(O)c(Br)c1Br		30.9	
CCCOCc1cc(Br)c(O)c(O)c1Br	0.8	1.72	Activity (DLD-1 [2]): 32.14%; Activity (DLD-1 [3]): 60.56%; IC50 (DLD-1 [4]): 79.76 µmol; Activity (DLD-1 [5]): 42.21%; Activity (DLD-1 [6]): 25.65%; Activity (DLD-1 [7]): 19.79%; Activity (DLD-1 [8]): Active; Activity (DLD-1 [9]): 9.95%; Activity (DLD-1 [10]): 56.4%; Activity (DLD-1 [11]): 33.65%; Activity (DLD-1 [12]): 19.65%; IC50 (DLD-1 [13]): 77.98 µmol; IC50 (DLD-1 [14]): 2.71 µmol
CCOCc1cc(O)c(O)c(Br)c1		35.1	
COCc1cc(O)c(O)c(Br)c1		35.3	
O=Cc1cc(Br)c(O)c(O)c1Br		31	
CCCOCc1cc(O)c(O)c(Br)c1Br	1.32	12.4	
COc1cc(C=O)cc(Br)c1O		> 200	
CCOCc1cc(Br)c(O)c(O)c1Br	1.54	7.15	
COCc1cc(Br)c(O)c(O)c1Br	3.48	7.27	
CCCOCc1cc(O)c(O)c(Br)c1		26.3	
Oc1c(O)c(Br)c(Br)c(Br)c1Br [TETRABROMOCATECHOL]	8.75	6.43	
OCc1cc(Br)c(O)c(O)c1Br	21.4	15	
